Legend:
Homo sapiens [1] = species on record: Homo sapiens; assay: Activation of LPS-induced NF-kappaB activity in human THP1-Blue-NF-kappaB cells assessed as increase in SEAP reporter activity at 5 uM incubated for 20 hrs by quanti-blue SEAP assay relative to control
Summary of the method: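 THP1-Blue NF-κB cells, 10^5/well, in RPMI with 10% FBS, pen/strep and Normocin. Compound (5 μM single point or graded concentrations, 0.05% DMSO) is added together with LPS; methods give final LPS 10 μg/mL, table footnote gives 10 ng/mL. Supernatant SEAP is read after 20 h by QuantiBlue colorimetry at 630 nm.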

Homo sapiens [2] = species on record: Homo sapiens; assay: Activation of IFNalpha signalling in human ISRE-bla-THP1 cells assessed as increase in type-1 IFN-alpha induced ISRE activity at 5 uM preincubated for 16 hrs followed by CCF4-AM substrate addition and measured after 3 hrs by FRET based assay relative to control; type: cell-based
Summary of the method: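 ISRE-bla THP-1 cells, 5×10^4/well, in RPMI with 10% dialyzed FBS, 0.1 mM non-essential amino acids, 1 mM pyruvate and pen/strep. Cells are co-treated with IFN-α (final 100 U/mL) and compound: 5 μM single point or graded concentrations, 0.05% DMSO. After 16 h, CCF4-AM is added for 3 h at RT in the dark.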

THP-1 = assay: Cytotoxicity against human THP1 cells assessed as reduction in cell viability at 5 uM incubated for 18 hrs by MTT assay relative to control; conditions: thp-1, 18 h

Structure (SMILES)	Activity (Homo sapiens [1]) [%]	Activity (Homo sapiens [2]) [%]	Activity (THP-1) [%]
COc1cc(NS(=O)(=O)c2ccc(CNC(=O)OC(C)(C)C)cc2)c(OC)cc1Cl	100	101	109.2
COc1ccc(S(=O)(=O)Nc2cc(OC)c(Cl)cc2OC)cc1N	158	166	77.3
CCOC(=O)CN(c1cc(OC)c(Cl)cc1OC)S(=O)(=O)c1ccc(OCC)cc1	202	184	81.4
C#CCOCCOCCOCCN(c1cc(OC)c(Cl)cc1OC)S(=O)(=O)c1ccc(OCC)cc1	107	130	73.7
CCCCCCN(c1cc(OC)c(Cl)cc1OC)S(=O)(=O)c1ccc(OCC)cc1	81	99	95.2
CCCCN(c1cc(OC)c(Cl)cc1OC)S(=O)(=O)c1ccc(OCC)cc1	192	156	77.7
CCOc1ccc(S(=O)(=O)N(CCCNC(=O)CCCC[C@H]2SC[C@H]3NC(=O)N[C@H]32)c2cc(OC)c(N=[N+]=[N-])cc2OC)cc1	162	140	73.8
CCOc1ccc(S(=O)(=O)N(CCCO)c2cc(OC)c(Cl)cc2OC)cc1	219	178	68.5
CCOC(=O)CCCN(c1cc(OC)c(Cl)cc1OC)S(=O)(=O)c1ccc(OCC)cc1	199	199	80.1
CCCCCCCCCCCCN(c1cc(OC)c(Cl)cc1OC)S(=O)(=O)c1ccc(OCC)cc1	97	100	93
CCOc1ccc(S(=O)(=O)N(CCCNC(=O)c2ccc(-c3c4ccc(=[N+](C)C)cc-4oc4cc(N(C)C)ccc34)c(C(=O)O)c2)c2cc(OC)c(Cl)cc2OC)cc1	111	123	76.9
COc1cccc(S(=O)(=O)Nc2cc(OC)c(Cl)cc2OC)c1	116	104	79.6
C#CCN(c1cc(OC)c(N=[N+]=[N-])cc1OC)S(=O)(=O)c1ccc(OCC)cc1	217	182	73.4
CCOc1ccc(S(=O)(=O)Nc2ccc(Cl)c(OC)c2)cc1	126	99	83.7
CCOc1ccc(S(=O)(=O)N(CCCNC(=O)OC(C)(C)C)c2cc(OC)c(Cl)cc2OC)cc1	134	140	75.6
CCOc1ccc(S(=O)(=O)N(CCCC(=O)O)c2cc(OC)c(Cl)cc2OC)cc1	230	151	73.4
CCOc1ccc(S(=O)(=O)N(CC(C)C)c2cc(OC)c(Cl)cc2OC)cc1	175	193	76.7
CCOc1ccc(S(=O)(=O)N(c2cc(OC)c(Cl)cc2OC)C(C)C)cc1	76	169	103.2
COc1cc(NS(=O)(=O)c2ccc(C(=O)O)cc2)c(OC)cc1Cl	89	104	98.2
CCCCCN(c1cc(OC)c(Cl)cc1OC)S(=O)(=O)c1ccc(OCC)cc1	135	105	72.9
CCCCCCCN(c1cc(OC)c(Cl)cc1OC)S(=O)(=O)c1ccc(OCC)cc1	108	95	90.4
CNC(=O)c1ccc(S(=O)(=O)Nc2cc(OC)c(Cl)cc2OC)cc1	103	105	77
CCCN(c1cc(OC)c(Cl)cc1OC)S(=O)(=O)c1ccc(OCC)cc1	227	199	71.6
COc1cc(NS(=O)(=O)c2ccc(OC)c(Br)c2)c(OC)cc1Cl	87	101	85
CCOc1ccc(S(=O)(=O)N(CCCNC(=O)CCCC[C@H]2SC[C@H]3NC(=O)N[C@H]32)c2cc(OC)c(Cl)cc2OC)cc1	195	175	69.6
COc1cc(NS(=O)(=O)c2ccccc2OC)c(OC)cc1Cl	96	101	92.1
C#CCN(c1cc(OC)c(Cl)cc1OC)S(=O)(=O)c1ccc(OCC)cc1	232	213	72
C#CCCN(c1cc(OC)c(Cl)cc1OC)S(=O)(=O)c1ccc(OCC)cc1	206	201	70.1
CCOc1ccc(S(=O)(=O)N(Cc2ccccc2)c2cc(OC)c(Cl)cc2OC)cc1	181	159	71.7
CCOc1ccc(S(=O)(=O)N(CCCNC(=O)CCCCCNC(=O)c2ccc3c(c2)C(=O)OC32c3ccc(O)cc3Oc3cc(O)ccc32)c2cc(OC)c(Cl)cc2OC)cc1		96	98.1

Now from value to molecule, other results behind:

Activity (Homo sapiens [1]) [%]	Structure (SMILES)	Activity (Homo sapiens [2]) [%]	Activity (THP-1) [%]
101	COc1cc(NS(=O)(=O)c2ccc(N)cc2)c(OC)cc1Cl	103	96
116	CCOc1ccc(S(=O)(=O)Nc2cc(OC)ccc2OC)cc1	96	73.1
103	COc1cc(NS(=O)(=O)c2ccc(CN)cc2)c(OC)cc1Cl	111	97
215	CCOc1ccc(S(=O)(=O)Nc2cc(OC)c(N=[N+]=[N-])cc2OC)cc1	201	76.6
102	CCCc1ccc(S(=O)(=O)Nc2cc(OC)c(Cl)cc2OC)cc1	103	85.7
141	CCOc1ccc(S(=O)(=O)Nc2ccc(Cl)cc2OC)cc1	109	78.3
176	CCOc1ccc(S(=O)(=O)Nc2cc(OC)c(Br)cc2OC)cc1	235	68.8
97	C#CCOc1ccc(S(=O)(=O)Nc2cc(OC)c(Cl)cc2OC)cc1	99	80.9
101	COc1cc(NS(=O)(=O)c2ccc([N+](=O)[O-])cc2)c(OC)cc1Cl	103	97.4
133	CCOc1ccc(S(=O)(=O)Nc2cc(OC)c([N+](=O)[O-])cc2OC)cc1	110	79.2
98	COc1cc(NS(=O)(=O)c2ccc(O)cc2)c(OC)cc1Cl	104	85.2
103	COc1cc(NS(=O)(=O)c2ccc(C(N)=O)cc2)c(OC)cc1Cl	94	91
149	CCCOc1ccc(S(=O)(=O)Nc2cc(OC)c(Cl)cc2OC)cc1	125	71.3
97	COc1cc(NS(=O)(=O)c2ccc(C#N)cc2)c(OC)cc1Cl	106	102.9
191	COC(=O)c1ccc(S(=O)(=O)Nc2cc(OC)c(Cl)cc2OC)cc1	202	74.4
189	CCOC(=O)c1ccc(S(=O)(=O)Nc2cc(OC)c(Cl)cc2OC)cc1	169	70.8

From ChEMBL document CHEMBL4376827, “Structure-Activity Relationship Studies To Identify Affinity Probes in Bis-aryl Sulfonamides That Prolong Immune Stimuli” (J Med Chem, 2019)
